Laboratory results as given in ChEMBL document CHEMBL3813699, “Structure-Activity Relationships of a Diverse Class of Halogenated Phenazines That Targets Persistent, Antibiotic-Tolerant Bacterial Biofilms and Mycobacterium tuberculosis” (J Med Chem, 2016).
pIC50: −log10 of the molar value. Values after ≈ are worked out from the molar mass of the structure shown.

Experiments:
Staphylococcus aureus [1] = experiment: Antibacterial activity against methicillin-resistant Staphylococcus aureus clinical isolate 2 incubated for 16 to 18 hrs by broth microdilution method; assay type: functional
[2] = system: Staphylococcus epidermidis; experiment: Antibacterial activity against Staphylococcus epidermidis ATCC 12228 incubated for 16 to 18 hrs by broth microdilution method; assay type: functional
Enterococcus faecium [3] = experiment: Antibacterial activity against vancomycin-resistant Enterococcus faecium ATCC 700221 incubated for 16 to 18 hrs by broth microdilution method; assay type: functional
[4] = Induction of hemolysis in human RBC at 200 uM incubated for 1 hr; assay type: cell-based, Erythrocyte; settings: red blood cells, read-out: Activity
Outline: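 Human RBCs (EDTA), washed three times in Tris-buffered saline pH 7.2; 2% hRBC with compound at final 200 µM, 1 h 37 °C; supernatant OD405; % hemolysis relative to DMSO (0%) and Triton X (100%).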

Staphylococcus aureus [5] = experiment: Antibiofilm activity against methicillin-resistant Staphylococcus aureus isolate 2 assessed as biofilm eradication incubated for 24 hrs by CBD assay; assay type: functional; settings: for MBC: Staphylococcus aureus, isolate 2, 24 h
Outline: (§1)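 Calgary Biofilm Device: pegs inoculated with mid-log culture diluted 1,000-fold in TSB + 0.5% glucose, 24 h 37 °C; washed pegs challenged with 2-fold dilutions 24 h 37 °C; pegs moved to fresh TSBG 24 h; MBEC = lowest concentration leaving no turbidity; 2–6 independent experiments.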

[6] = system: Staphylococcus epidermidis; experiment: Antibacterial activity against methicillin-resistant Staphylococcus epidermidis ATCC 35984 assessed as biofilm eradication incubated for 24 hrs by CBD assay; assay type: functional; settings: for MBC: Staphylococcus epidermidis, ATCC 35984, 24 h; outline: as §1
Staphylococcus aureus [7] = experiment: Antibacterial activity against methicillin-resistant Staphylococcus aureus BAA-44 incubated for 16 to 18 hrs by broth microdilution method; assay type: functional
Staphylococcus aureus [8] = experiment: Antibacterial activity against methicillin-resistant Staphylococcus aureus BAA-1707 incubated for 16 to 18 hrs by broth microdilution method; assay type: functional
[9] = system: Staphylococcus epidermidis; experiment: Antibacterial activity against methicillin-resistant Staphylococcus epidermidis ATCC 35984 incubated for 16 to 18 hrs by broth microdilution method; assay type: functional
HeLa = experiment: Cytotoxicity against human HeLa cells after 24 hrs by LDH release assay; assay type: cell-based
Outline: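 HeLa in DMEM + 10% FBS, 37 °C 5% CO2, at 70–80% confluence treated with 25, 50, 100 µM for 24 h; DMSO vehicle; Triton X-100 2% v/v max-LDH control, medium-only negative; supernatant with LDH reaction mix 30 min room temperature, stopped, absorbance 490 nm.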

Staphylococcus aureus [10] = experiment: Antibiofilm activity against methicillin-resistant Staphylococcus aureus BAA-1707 assessed as biofilm eradication incubated for 24 hrs by CBD assay; assay type: functional; settings: for MBC: Staphylococcus aureus, BAA-1707, 24 h; outline: as §1
Staphylococcus aureus [11] = experiment: Antibacterial activity against methicillin-resistant Staphylococcus aureus clinical isolate 2 incubated for 16 hrs by broth microdilution method in presence of Cu2+; assay type: functional; settings: isolate 2, 16 h
Staphylococcus aureus [12] = experiment: Antibacterial activity against methicillin-resistant Staphylococcus aureus clinical isolate 2 incubated for 16 hrs by broth microdilution method in presence of Fe2+; assay type: functional; settings: isolate 2, 16 h
Staphylococcus aureus [13] = experiment: Antibacterial activity against methicillin-resistant Staphylococcus aureus clinical isolate 2 incubated for 16 hrs by broth microdilution method; assay type: functional; settings: isolate 2, 16 h
Enterococcus faecium [14] = experiment: Antibiofilm activity against […]-resistant Enterococcus faecium ATCC 700221 assessed as biofilm eradication incubated for 24 hrs by CBD assay; assay type: functional; settings: for MBC: Enterococcus faecium, ATCC 700221, 24 h; outline: as §1
[15] = system: Mycobacterium tuberculosis; experiment: Antibacterial activity against Mycobacterium tuberculosis H37Ra ATCC 25177 after 7 days by two-fold serial dilution method; assay type: functional; settings: H37Ra ATCC 25177, 168 h

In the case of `C=CCc1cc(Br)c2nc3ccccc3nc2c1O`, the MIC (Staphylococcus aureus [1]) was over 100 µM, the MIC [2] was over 100 µM and the MIC (Enterococcus faecium [3]) was over 100 µM.

Compound `CCCCCCCCCC(=O)N[C@@H](Cc1c[nH]c2ccccc12)C(=O)N[C@H](CC(N)=O)C(=O)N[C@@H](CC(=O)O)C(=O)N[C@@H]1C(=O)NCC(=O)N[C@@H](CCCN)C(=O)N[C@@H](CC(=O)O)C(=O)N[C@H](C)C(=O)N[C@@H](CC(=O)O)C(=O)NCC(=O)N[C@H](CO)C(=O)N[C@@H]([C@H](C)CC(=O)O)C(=O)N[C@@H](CC(=O)c2ccccc2N)C(=O)O[C@@H]1C` [DAPTOMYCIN] has a hemolysis at 1 h, 200 µM [4] of 1.7%.

`Oc1c(I)cc(I)c2nccnc12` gave an MBEC (Staphylococcus aureus [5]) of over 2000 µM, an MBC (Staphylococcus aureus [5]) of over 2000 µM and an MBEC [6] of over 1000 µM. The MBC [6] was 750 µM (≈ 298 µg/mL), the MIC (Staphylococcus aureus [1]) was 3.13 µM (≈ 1.25 µg/mL) and the MIC [2] was 6.25 µM (≈ 2.49 µg/mL). For the same compound, the MIC (Staphylococcus aureus [7]) was 1.56 µM (≈ 0.621 µg/mL), the MIC (Staphylococcus aureus [8]) was 1.56 µM (≈ 0.621 µg/mL) and the MIC [9] was 3.13 µM (≈ 1.25 µg/mL). The MIC (Enterococcus faecium [3]) was 12.5 µM (≈ 4.97 µg/mL) and the hemolysis at 1 h, 200 µM [4] was at most 1%.

With `NC(=O)c1cnccn1` [PYRAZINAMIDE] the MBEC (Staphylococcus aureus [5]) was over 2000 µM and the MBC (Staphylococcus aureus [5]) was over 2000 µM.

`Oc1c(Br)cc(Br)c2nccnc12` gave an MBEC (Staphylococcus aureus [5]) of over 2000 µM, an MBC (Staphylococcus aureus [5]) of 1500 µM (≈ 456 µg/mL) and an MIC (Staphylococcus aureus [1]) of 25 µM (≈ 7.6 µg/mL). For the same compound, the MIC [2] was 18.8 µM (≈ 5.71 µg/mL), the MIC (Staphylococcus aureus [7]) was 12.5 µM (≈ 3.8 µg/mL) and the MIC (Staphylococcus aureus [8]) was 6.25 µM (≈ 1.9 µg/mL). The MIC [9] was 18.8 µM (≈ 5.71 µg/mL), the MIC (Enterococcus faecium [3]) was 100 µM (≈ 30.4 µg/mL) and the pIC50 (HeLa) was under 4.00. For the same compound, the hemolysis at 1 h, 200 µM [4] was 1.8%.

With `Oc1c(Br)cc(Br)c2nc3ccc(Br)cc3nc12` the MBEC (Staphylococcus aureus [5]) was 25 µM, the MBC (Staphylococcus aureus [5]) was 50 µM (≈ 21.6 µg/mL) and the MBEC (Staphylococcus aureus [10]) was 12.5 µM. The MBC (Staphylococcus aureus [10]) was 12.5 µM (≈ 5.41 µg/mL), the MIC [2] was 3.13 µM (≈ 1.35 µg/mL) and the MIC (Staphylococcus aureus [8]) was 0.2 µM (≈ 0.0866 µg/mL). For the same compound, the MIC [9] was 3.13 µM (≈ 1.35 µg/mL), the MIC (Enterococcus faecium [3]) was 0.78 µM (≈ 0.338 µg/mL) and the hemolysis at 1 h, 200 µM [4] was 2.1%.

`CCCCCCCCCC(=O)N[C@@H](Cc1c[nH]c2ccccc12)C(=O)N[C@@H](CC(N)=O)C(=O)N[C@@H](CC(=O)O)C(=O)N[C@@H]1C(=O)NCC(=O)N[C@@H](CCCN)C(=O)N[C@@H](CC(=O)O)C(=O)N[C@H](C)C(=O)N[C@@H](CC(=O)O)C(=O)NCC(=O)N[C@H](CO)C(=O)N[C@@H]([C@H](C)CC(=O)O)C(=O)N[C@@H](CC(=O)c2ccccc2N)C(=O)O[C@@H]1C` [DAPTOMYCIN] showed an MBEC (Staphylococcus aureus [5]) of over 2000 µM, an MBC (Staphylococcus aureus [5]) of 62.5 µM (≈ 101 µg/mL) and an MBEC (Staphylococcus aureus [10]) of over 2000 µM. The MBC (Staphylococcus aureus [10]) was 125 µM (≈ 203 µg/mL), the MIC [2] was 6.25 µM (≈ 10.1 µg/mL) and the MIC (Staphylococcus aureus [7]) was 18.8 µM (≈ 30.5 µg/mL). For the same compound, the MIC (Staphylococcus aureus [8]) was 3.13 µM (≈ 5.07 µg/mL), the MIC [9] was 12.5 µM (≈ 20.3 µg/mL) and the MIC (Staphylococcus aureus [11]) was 12.5 µM. The MIC (Staphylococcus aureus [12]) was 6.25 µM and the MIC (Staphylococcus aureus [13]) was 6.25 µM (≈ 10.1 µg/mL).

`CCCCc1cc(Br)c(O)c2nc3ccccc3nc12` gave an MBEC (Staphylococcus aureus [5]) of 188 µM, an MBC (Staphylococcus aureus [5]) of 46.9 µM (≈ 15.5 µg/mL) and an MBEC (Staphylococcus aureus [10]) of 62.5 µM. The MBC (Staphylococcus aureus [10]) was 46.9 µM (≈ 15.5 µg/mL), the MBEC [6] was 23.5 µM and the MBC [6] was 11.7 µM (≈ 3.88 µg/mL). It also gave an MIC (Staphylococcus aureus [1]) of 3.13 µM (≈ 1.04 µg/mL), an MIC (Enterococcus faecium [3]) of 0.78 µM (≈ 0.258 µg/mL) and an MBEC (Enterococcus faecium [14]) of 2 µM. The MBC (Enterococcus faecium [14]) was 2 µM (≈ 0.662 µg/mL) and the hemolysis at 1 h, 200 µM [4] was 11.5%.

Compound `Cc1nc2c(I)cc(I)c(O)c2nc1C` has an MBC (Staphylococcus aureus [5]) of 93.8 µM (≈ 40 µg/mL), an MBEC [6] of 125 µM and an MBC [6] of 23.5 µM (≈ 10 µg/mL). The MIC [2] was 2.35 µM (≈ 1 µg/mL), the MIC (Enterococcus faecium [3]) was 6.25 µM (≈ 2.66 µg/mL) and the MIC [15] was over 50 µM. The pIC50 (HeLa) was under 4.00, the hemolysis at 1 h, 200 µM [4] was 1.2% and the MIC (Staphylococcus aureus [13]) was 1.17 µM (≈ 0.498 µg/mL).

`Oc1c(I)cc(Cl)c2nc3ccccc3nc12` gave an MBEC (Staphylococcus aureus [5]) of 250 µM, an MBC (Staphylococcus aureus [5]) of 93.8 µM (≈ 33.4 µg/mL) and an MBEC [6] of 250 µM. It also gave an MBC [6] of 125 µM (≈ 44.6 µg/mL), an MIC (Staphylococcus aureus [1]) of 25 µM (≈ 8.91 µg/mL) and an MIC [2] of 25 µM (≈ 8.91 µg/mL). It also gave an MIC (Staphylococcus aureus [7]) of 12.5 µM (≈ 4.46 µg/mL), an MIC (Staphylococcus aureus [8]) of 3.13 µM (≈ 1.12 µg/mL) and an MIC [9] of 25 µM (≈ 8.91 µg/mL). It also gave an MIC (Enterococcus faecium [3]) of 6.25 µM (≈ 2.23 µg/mL) and a hemolysis at 1 h, 200 µM [4] of at most 1%.

For `CN[C@@H]1[C@H](O[C@H]2[C@H](O[C@H]3[C@H](O)[C@@H](O)[C@H](N=C(N)N)[C@@H](O)[C@@H]3N=C(N)N)O[C@@H](C)[C@]2(O)C=O)O[C@@H](CO)[C@H](O)[C@H]1O` [STREPTOMYCIN], the MIC [15] was 1.32 µM (≈ 0.768 µg/mL).

With `Oc1c(Cl)cc(I)c2nc3ccccc3nc12` the MBEC (Staphylococcus aureus [5]) was 125 µM, the MBC (Staphylococcus aureus [5]) was 15.6 µM (≈ 5.56 µg/mL) and the MIC (Staphylococcus aureus [1]) was 1.56 µM (≈ 0.556 µg/mL). The MIC [2] was 1.56 µM (≈ 0.556 µg/mL), the MIC (Staphylococcus aureus [7]) was 1.56 µM (≈ 0.556 µg/mL) and the MIC (Staphylococcus aureus [8]) was 1.56 µM (≈ 0.556 µg/mL). The MIC [9] was 1.56 µM (≈ 0.556 µg/mL), the MIC (Enterococcus faecium [3]) was 6.25 µM (≈ 2.23 µg/mL) and the pIC50 (HeLa) was under 4.00. The hemolysis at 1 h, 200 µM [4] was 5.1%.

`CN[C@@H](CC(C)C)C(=O)N[C@H]1C(=O)N[C@@H](CC(N)=O)C(=O)N[C@H]2C(=O)N[C@H]3C(=O)N[C@H](C(=O)N[C@@H](C(=O)O)c4cc(O)cc(O)c4-c4cc3ccc4O)[C@H](O)c3ccc(c(Cl)c3)Oc3cc2cc(c3O[C@H]2O[C@@H](CO)[C@H](O)[C@@H](O)[C@@H]2O[C@@H]2C[C@@](C)(N)[C@@H](O)[C@@H](C)O2)Oc2ccc(cc2Cl)[C@H]1O` gave an MBEC (Staphylococcus aureus [5]) of over 2000 µM, an MBC (Staphylococcus aureus [5]) of 3 µM (≈ 4.35 µg/mL) and an MBEC (Staphylococcus aureus [10]) of over 2000 µM. For the same compound, the MBC (Staphylococcus aureus [10]) was 3.9 µM (≈ 5.65 µg/mL), the MBEC [6] was over 2000 µM and the MBC [6] was 3 µM (≈ 4.35 µg/mL). The MIC [2] was 1.17 µM (≈ 1.7 µg/mL), the MIC (Enterococcus faecium [3]) was over 100 µM and the MBEC (Enterococcus faecium [14]) was 150 µM. For the same compound, the MBC (Enterococcus faecium [14]) was over 200 µM and the hemolysis at 1 h, 200 µM [4] was at most 1%.

For `Cc1nc2c(Br)cc(Br)c(O)c2nc1C`, the MBEC (Staphylococcus aureus [5]) was 1500 µM, the MBC (Staphylococcus aureus [5]) was 125 µM (≈ 41.5 µg/mL) and the MIC [2] was 12.5 µM (≈ 4.15 µg/mL). For the same compound, the MIC (Staphylococcus aureus [7]) was 6.25 µM (≈ 2.07 µg/mL), the MIC (Enterococcus faecium [3]) was 25 µM (≈ 8.3 µg/mL) and the hemolysis at 1 h, 200 µM [4] was at most 1%.
